PHOSPHO1 block: PubChem AID 1565. Phosphoethanolamine/phosphocholine phosphatase (Homo sapiens), Q8TCT1. recombinant PHOSPHO1, absorbance phosphatase assay. inhibition, % at 13.3 µM. 1.1% of 290,000 active; in the data active = inhibition above about 60%
KCNQ1 act: potentiators or activators of KCNQ1 channel, primary screen, cell-based, thallium flux, high-throughput; Potassium voltage-gated channel subfamily KQT member 1 (Homo sapiens), P51787; CHO-K1 KCNQ1, thallium flux FluxOR fluorescence; stronger effect = higher value; B-score at 10 µM; 0.35% of 310,000 active;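 active = fluorescence ratio B-score, a plate-corrected score, at least three library SD, with initial intensity B-score within 5 SD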
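Assay system: CHO-K1 cells stably expressing KCNQ1. Medium: assay buffer for compound exposure, DMSO matched across wells. Timing: 37 °C overnight plating, 90-min dark dye load, 20-min compound pretreatment. Signal: kinetic FluxOR fluorescence, 10 s baseline plus 110 s post-stimulus.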
KCNK3 block: human KCNK3 channel inhibitors, primary screen, CHO cells, FluxOR thallium flux, B-score | Potassium channel subfamily K member 3 (Homo sapiens), O14649 | FluxOR fluorescence; stronger effect = lower value | B-score at 10 µM | 0.84% of 340,000 active | AID 602410, 2012;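 active = B-score under library mean minus 4 SD, starting fluorescence ratio at most library mean plus 5 SD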;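 note: more negative B-score means stronger inhibition of thallium flux through KCNK3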
Target sequence (O14649 whole entry, looked up): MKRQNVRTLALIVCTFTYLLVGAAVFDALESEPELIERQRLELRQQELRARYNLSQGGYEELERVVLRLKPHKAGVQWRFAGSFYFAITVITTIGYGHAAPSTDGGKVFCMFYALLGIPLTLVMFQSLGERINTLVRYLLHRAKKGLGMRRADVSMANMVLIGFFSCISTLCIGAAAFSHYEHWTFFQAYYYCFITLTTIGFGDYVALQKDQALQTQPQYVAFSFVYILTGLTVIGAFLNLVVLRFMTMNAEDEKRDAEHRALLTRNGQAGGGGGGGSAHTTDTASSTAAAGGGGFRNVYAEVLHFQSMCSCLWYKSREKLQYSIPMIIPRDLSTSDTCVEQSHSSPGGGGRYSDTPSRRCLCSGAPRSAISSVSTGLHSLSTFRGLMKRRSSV
KCNK9 block: KCNK9 potassium channel inhibitors, primary screen, HEK293 cells, thallium flux | FluxOR thallium flux fluorescence; stronger effect = lower value | B-score at 10 µM | 1.2% of 310,000 active;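 active = ratio B-score over 3 SD below the library mean, with starting fluorescence within 5 SD of its mean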;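 note: negative B-score means less thallium flux so channel inhibition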
hERG protect: hERG rescue from dofetilide block, primary screen, cell-based, CHO-hERG, FluxOR thallium flux, dofetilide IC70; Voltage-gated inwardly rectifying potassium channel KCNH2 (Homo sapiens), Q12809; dofetilide IC70 present; activation (rescue from dofetilide block), less the hit threshold, % at 10 µM; 0.51% of 310,000 active;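 active = activation above the mean of controls blocked by dofetilide plus 5 SD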;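 note: thallium influx through hERG after potassium depolarization seen as dye fluorescence rise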
KCNQ1 block: inhibitors of human KCNQ1 channel, primary screen, cell-based, thallium flux, high-throughput; Potassium voltage-gated channel subfamily KQT member 1 (Homo sapiens), P51787; CHO-K1 KCNQ1, FluxOR thallium flux fluorescence; stronger effect = higher value; B-score at 10 µM; 1.3% of 310,000 active;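 active = compounds whose thallium flux B-score, printed positive for inhibition, exceeds three library SD while starting fluorescence stays within three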;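 note: channel opened by potassium depolarization with thallium stimulus after 20 min compound exposure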
Active calls of the source: *; i = inactive; x = no result shown. Most compounds without a hit are left out; they make up all but 4% or so of the library.

SMILES	PHOSPHO1 block	KCNQ1 act	KCNK3 block	KCNK9 block	hERG protect	KCNQ1 block
COc1cc(NC(=O)c2ccc3c(=O)n(Cc4ccco4)c(=S)[nH]c3c2)cc(OC)c1OC	76*	i	i	i	-1	i
C=CCn1c(O)c(N=NC(=S)Nc2ccc(OC)cc2)c2ccccc21	-10	17*	i	i	3	i
COC(=O)c1sccc1NC(=S)NCc1ccc(Cl)cc1	-97	i	i	i	14*	i
COc1ccc(-c2[nH]ncc2CN2CCN(Cc3cccs3)CC2)c(F)c1	40	i	i	i	-9	i
C=CCn1c(C)cc(C(=O)CSc2nnc(Cc3ccccc3)o2)c1C	88*	i	i	i	-4	i
COC(=O)C(CC(C)C)NC(=O)c1cc(OC)c(OC)c(OC)c1 (stereo unspecified)	-16	i	i	i	-9	i
Nc1ccc(Nc2nc(-c3ccncc3)cs2)cc1	81*	i	i	i	-4	i
CCOc1ccc2nc(SCC(=O)N(C)C3CCS(=O)(=O)C3)[nH]c2c1 (stereo unspecified)	100*	i	i	i	-8	i
O=C(c1cc(COc2ccc(F)cc2Cl)on1)N1CC[C@@H]2CCCC[C@H]2C1	32	i	i	i	-1	i
COc1ccc(C(=O)CC(=O)C(=O)Nc2ccccc2C(F)(F)F)cc1	18	12*	i	i	7.8*	i
COc1ccccc1CNC(=O)C(=O)c1cn(CC(=O)N2CCCC2)c2ccccc12	62*	i	i	i	-4	i
Cc1ccc(C)c(NC(=O)C(=O)NCC2CCCN2S(=O)(=O)c2cccs2)c1 (stereo unspecified)	x	i	i	-7.2*	-17	i
FC(F)(F)c1cccc(NC(=S)Nc2ccc(Cl)c(Cl)c2)c1	34	i	i	i	-26	7*
COc1ccccc1OCc1ccc(C(=O)n2nc(C)c(Cl)c2C)o1	27	i	i	-7.9*	-9	i
COc1cccc(C(=O)NNC(=O)C(=O)Nc2ccc(C)c(Cl)c2)c1	40	35*	i	i	31*	i
O=C(c1ccccc1)c1cc2ccc(O)cc2oc1=O	28	i	i	i	-9	i
COc1cccc(/C=N/Nc2ccc(C(=O)O)cc2)c1O	-4	i	i	i	5.5*	i
Cc1cc(N)n2nc(C)c(-c3ccc(Cl)cc3)c2n1	17	i	i	i	2	i
COC(=O)c1cc(=O)n(Cc2ccc(F)cc2)c(=Nc2ccccc2)s1	16	i	i	i	-8	6*
Cc1ccc(C(C)NC(=S)NC2CCCCC2)cc1C (stereo unspecified)	33	i	i	i	6.2*	i
Cc1ccc(-c2nn(-c3ccccc3)cc2CO)cc1	34	i	i	i	-15	i
CC(CCc1ccccc1)NC(=S)NC(=O)c1ccco1 (stereo unspecified)	-8	24*	i	i	25*	i
CC(C)[C@H](NC(=O)c1ccccc1)C(=O)N1CCc2ccccc21	-20	i	i	i	-4	i
CC(C)Nc1nc(Oc2cccc(Cl)c2Cl)cc(C(F)(F)F)n1	24	i	i	i	-16	i
Cc1cccc(-c2nnc(SCC(=O)N3c4ccccc4CCc4ccccc43)n2C)c1	-9	i	i	i	-10	i
SMILES	PHOSPHO1 block	KCNQ1 act	KCNK3 block	KCNK9 block	hERG protect	KCNQ1 block
CSC(=S)N/N=C/c1ccc(Br)cc1	6	41*	i	i	19*	i
CC(=O)OCC(=O)[C@@]12OC(C)(C)O[C@@H]1C[C@H]1[C@@H]3C[C@H](F)C4=CC(=O)C=C[C@]4(C)[C@@]3(F)[C@@H](O)C[C@@]12C	-1	i	x	i	1	i
Cn1c(=O)c2ncn(CC(=O)NC3CCCCCC3)c2n(C)c1=O	84*	i	i	i	-6	i
COc1ccc(NC(=O)C(=O)NCC(=O)Nc2cc(OC)ccc2OC)cc1	18	i	i	i	-6	i
NC(=O)C1CCN(C(=O)c2ccc(NC3=NC4CS(=O)(=O)CC4S3)cc2)CC1 (stereo unspecified)	-1	i	i	i	-3	i
CCCCN(C(=O)CSc1nnnn1-c1ccccc1OC)C1CCS(=O)(=O)C1 (stereo unspecified)	x	i	i	i	-6	i
O=C(NC(=S)Nc1ccccc1N1CCCCC1)c1ccco1	14	i	i	i	14*	i
O=C(NC(=S)Nc1ccccc1N1CCOCC1)c1ccco1	-10	i	i	i	-9	i
CC(=O)NCCCc1nc2ccccc2n1Cc1cc(C)ccc1C	64*	i	i	i	-11	i
COc1ccc2c(c1)OC(O)(C(F)F)CC2=O (stereo unspecified)	-23	i	i	i	-5	i
COc1ccc(C(=O)N/N=C/c2ccc(OC)c(COc3ccc(F)cc3F)c2)cc1	19	i	i	i	-15	i
CCn1c(C)c(C)c2cc(C(=O)NCCN3CCCCCC3)ccc21	12	i	i	i	-9	i
CCOC(=O)N1CCN(c2nc3ccccc3nc2C(C#N)C(=O)NCCc2ccccc2)CC1 (stereo unspecified)	-16	i	i	i	-14	8*
O=C(NCCc1ccccc1)C(=O)NCC1OCCN1S(=O)(=O)c1cc(F)ccc1F (stereo unspecified)	31	i	i	i	-28	i
C[n+]1cnn2c1SCC1(COC1)C2	92*	i	i	i	-2	i
CCCN=C1N/C(=C\c2ccco2)C(=O)N1c1ccccc1	42	i	i	i	-4	i
O/N=C/c1cc(Cl)ccc1OCc1cccc2ccccc12	-11	i	x	-11*	-10	7*
Cn1ncc(C(N)=O)c1NC(=S)NC(=O)c1ccc(Br)o1	80*	i	i	i	-15	i
O=C(CSc1nnc(Nc2ccccc2F)s1)c1cc2ccccc2o1	36	i	i	i	-6	i
CCN(CC)S(=O)(=O)c1ccc2[nH]c(=O)cc(C(=O)Nc3cccc(C(C)=O)c3)c2c1	32	i	i	i	22*	i
